According to ChEMBL document CHEMBL1150057, “Bioactive ergost-5-ene-3 beta, 7 alpha-diol derivatives from Pseudobersama mossambicensis” (J Nat Prod, 1992):

Key:
[1] = test system: Saccharomyces cerevisiae; assay: DNA damaging activity against RS322YK rad52 DNA repair gene deficient Saccharomyces cerevisiae mutant assessed as drug level required to produce 12 mm zone of inhibition after 48 hrs; type: functional
Procedure, shortened: (§1)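 Yeast agar-well diffusion: strain plated on YPD agar (7 mm layer); 6 mm wells cut with cork borer; sample dissolved in DMSO-MeOH (1:1), 100 μl per well. Plates read after 48 h at 30°. IC12 = concentration (μg/ml) giving a 12 mm inhibition zone, taken from dose-response curves by linear regression (log dose as Y, zone size as X).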

[2] = test system: Saccharomyces cerevisiae; assay: DNA damaging activity against RS167N rad6 DNA repair gene deficient Saccharomyces cerevisiae mutant assessed as drug level required to produce 12 mm zone of inhibition after 48 hrs; type: functional; procedure, shortened: as §1
[3] = test system: Saccharomyces cerevisiae; assay: DNA damaging activity against RS188N rad DNA repair gene expressing wild type Saccharomyces cerevisiae assessed as drug level required to produce 12 mm zone of inhibition after 48 hrs; type: functional; procedure, shortened: as §1
[4] = test system: P388; assay: Cytotoxicity against mouse P388 cells; type: functional, cell-based

SMILES	IC12 [1] [µg/mL]	IC12 [2] [µg/mL]	IC12 [3] [µg/mL]	IC50 [4] [µM]
CC[C@@]1(O)C(=O)OCc2c1cc1n(c2=O)Cc2cc3ccccc3nc2-1 [CAMPTOTHECIN]	0.6	8.7	–	–
CC(C)C1(CC[C@@H](C)[C@H]2CC[C@H]3[C@@H]4[C@H](O)C=C5C[C@@H](O)CC[C@]5(C)[C@H]4CC[C@]23C)CO1 (stereo partly drawn)	0.4	6	> 50	–
COC1=C(N)C(=O)c2nc(-c3nc(C(=O)O)c(C)c(-c4ccc(OC)c(OC)c4O)c3N)ccc2C1=O [STREPTONIGRIN]	0.4	2.4	–	–
CC(C)C(O)(CO)CC[C@@H](C)[C@H]1CC[C@H]2[C@@H]3[C@H](O)C=C4C[C@@H](O)CC[C@]4(C)[C@H]3CC[C@]12C (stereo partly drawn)	1	–	> 100	–
C=C(CC[C@@H](C)[C@H]1CC[C@H]2[C@@H]3[C@H](O)C=C4C[C@@H](O)CC[C@]4(C)[C@H]3CC[C@]12C)C(C)C	8	12	> 1500	4.3
